Reference: ChEMBL document CHEMBL4118021, “Studies of TAK1-centered polypharmacology with novel covalent TAK1 inhibitors” (Bioorg Med Chem, 2017)
Calls of active or inactive are those of the source.

Columns and labels:
Type in all cases: cell-based
[1] = biological target: T1, Mitogen-activated protein kinase kinase kinase 7 (Homo sapiens) (UniProt O43318); test: Inhibition of biotin-labeled N-(2-(2-(2-(2-(4-(4-((4-((2-Acrylamidophenyl)amino)-5-chloropyrimidin-2-yl)amino)phenyl)piperazin-1-yl)ethoxy)ethoxy)ethoxy)ethyl)-5-((3aS,4S,6aR)-2-oxohexahydro-1H-thieno[3,4-d]imidazol-4-yl)pentanamide probe binding to TAK1 in human NCI-H358 cells at 10 uM after 6 hrs by immunoblot based competitive pull down assay
T1 sequence (whole entry): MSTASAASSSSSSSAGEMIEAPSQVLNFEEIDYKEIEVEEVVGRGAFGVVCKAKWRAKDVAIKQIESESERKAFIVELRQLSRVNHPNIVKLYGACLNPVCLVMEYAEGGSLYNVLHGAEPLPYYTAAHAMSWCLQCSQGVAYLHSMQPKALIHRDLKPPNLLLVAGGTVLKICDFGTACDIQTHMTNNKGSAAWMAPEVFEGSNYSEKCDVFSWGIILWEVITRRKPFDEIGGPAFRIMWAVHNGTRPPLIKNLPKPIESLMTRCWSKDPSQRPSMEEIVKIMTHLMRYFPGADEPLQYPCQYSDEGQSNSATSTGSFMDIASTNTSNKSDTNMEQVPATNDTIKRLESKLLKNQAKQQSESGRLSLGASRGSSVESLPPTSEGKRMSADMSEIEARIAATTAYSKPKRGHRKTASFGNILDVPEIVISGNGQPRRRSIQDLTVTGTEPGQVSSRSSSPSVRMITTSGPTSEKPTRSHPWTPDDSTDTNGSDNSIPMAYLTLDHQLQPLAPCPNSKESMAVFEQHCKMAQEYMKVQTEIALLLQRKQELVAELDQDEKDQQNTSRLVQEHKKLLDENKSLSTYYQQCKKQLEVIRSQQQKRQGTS
How it was run: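 H358 cells given 1 or 10 μM compound for 6 h, medium removed, cells rinsed twice with cold PBS and lysed in MPER buffer. Lysates incubated overnight at 4 °C with 1 μM biotinylated covalent probe, captured on streptavidin beads, and TAK1 recovery assessed by immunoblotting with anti-TAK1 antibody.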

[2] = biological target: Mitogen-activated protein kinase 13 (Homo sapiens) (UniProt O15264); test: Inhibition of p38d in human SKCO1 cells at 1 uM after 4 hrs using biotin labeled DLKPGNLAVNEDCELK probe by mass-spectrometric analysis relative to control
Sequence of Mitogen-activated protein kinase 13 (Homo sapiens) (O15264 whole entry): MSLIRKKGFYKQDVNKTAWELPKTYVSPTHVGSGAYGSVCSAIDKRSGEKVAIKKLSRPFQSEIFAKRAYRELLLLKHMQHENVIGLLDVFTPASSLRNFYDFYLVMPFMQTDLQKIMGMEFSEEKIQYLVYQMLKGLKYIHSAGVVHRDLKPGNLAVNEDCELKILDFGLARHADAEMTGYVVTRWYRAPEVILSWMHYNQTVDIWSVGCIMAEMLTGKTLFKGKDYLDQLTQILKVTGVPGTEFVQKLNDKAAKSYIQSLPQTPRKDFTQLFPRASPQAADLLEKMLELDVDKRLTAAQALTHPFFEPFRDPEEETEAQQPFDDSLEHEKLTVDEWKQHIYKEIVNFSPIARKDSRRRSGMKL

Plectin (Homo sapiens) = Plectin (Homo sapiens) (UniProt Q15149); test: Binding affinity to PLEC in human NCI-H23 cells at 1 uM by mass spectrometry based pull down assay
[3] = biological target: Protein NipSnap homolog 1 (Homo sapiens) (UniProt Q9BPW8); test: Binding affinity to NIPSNAP1 in human NCI-H23 cells at 1 uM by mass spectrometry based pull down assay
Sequence of Protein NipSnap homolog 1 (Homo sapiens) (Q9BPW8 whole entry): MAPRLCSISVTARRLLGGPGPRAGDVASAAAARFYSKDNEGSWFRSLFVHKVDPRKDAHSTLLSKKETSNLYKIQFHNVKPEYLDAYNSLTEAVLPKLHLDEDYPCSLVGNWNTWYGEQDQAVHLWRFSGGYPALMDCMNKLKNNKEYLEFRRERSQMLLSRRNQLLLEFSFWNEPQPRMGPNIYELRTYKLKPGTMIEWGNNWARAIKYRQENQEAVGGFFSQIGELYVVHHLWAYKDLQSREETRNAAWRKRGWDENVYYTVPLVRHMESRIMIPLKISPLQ

[4] = biological target: Acylamino-acid-releasing enzyme (Homo sapiens) (UniProt P13798); test: Binding affinity to APEH in human NCI-H358 cells at 1 uM by mass spectrometry based pull down assay
Sequence of Acylamino-acid-releasing enzyme (Homo sapiens) (P13798 whole entry): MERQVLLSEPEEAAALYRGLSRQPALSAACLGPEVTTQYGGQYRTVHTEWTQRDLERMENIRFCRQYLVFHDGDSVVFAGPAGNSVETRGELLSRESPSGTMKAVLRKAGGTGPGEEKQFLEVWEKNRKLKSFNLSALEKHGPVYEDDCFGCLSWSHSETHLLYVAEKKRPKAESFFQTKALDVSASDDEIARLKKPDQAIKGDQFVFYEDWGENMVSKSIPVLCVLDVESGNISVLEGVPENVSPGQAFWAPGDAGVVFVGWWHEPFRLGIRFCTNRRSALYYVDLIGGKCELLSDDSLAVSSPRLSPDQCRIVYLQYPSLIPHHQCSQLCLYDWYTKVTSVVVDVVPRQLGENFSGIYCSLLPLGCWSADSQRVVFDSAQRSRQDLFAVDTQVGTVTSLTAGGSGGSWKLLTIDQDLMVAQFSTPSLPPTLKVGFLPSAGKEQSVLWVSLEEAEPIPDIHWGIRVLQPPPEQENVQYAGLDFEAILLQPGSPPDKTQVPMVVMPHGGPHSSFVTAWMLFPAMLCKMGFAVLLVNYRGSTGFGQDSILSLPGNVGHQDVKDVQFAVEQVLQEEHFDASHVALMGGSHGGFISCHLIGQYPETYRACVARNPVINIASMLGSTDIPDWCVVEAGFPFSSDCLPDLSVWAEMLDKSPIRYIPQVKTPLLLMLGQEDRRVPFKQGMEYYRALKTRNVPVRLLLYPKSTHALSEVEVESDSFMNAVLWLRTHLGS

[5] = biological target: T2, Non-receptor tyrosine-protein kinase TNK1 (Homo sapiens) (UniProt Q13470); test: Binding affinity to TNK1 in human NCI-H358 cells at 1 uM by mass spectrometry based pull down assay
T2 sequence (whole entry): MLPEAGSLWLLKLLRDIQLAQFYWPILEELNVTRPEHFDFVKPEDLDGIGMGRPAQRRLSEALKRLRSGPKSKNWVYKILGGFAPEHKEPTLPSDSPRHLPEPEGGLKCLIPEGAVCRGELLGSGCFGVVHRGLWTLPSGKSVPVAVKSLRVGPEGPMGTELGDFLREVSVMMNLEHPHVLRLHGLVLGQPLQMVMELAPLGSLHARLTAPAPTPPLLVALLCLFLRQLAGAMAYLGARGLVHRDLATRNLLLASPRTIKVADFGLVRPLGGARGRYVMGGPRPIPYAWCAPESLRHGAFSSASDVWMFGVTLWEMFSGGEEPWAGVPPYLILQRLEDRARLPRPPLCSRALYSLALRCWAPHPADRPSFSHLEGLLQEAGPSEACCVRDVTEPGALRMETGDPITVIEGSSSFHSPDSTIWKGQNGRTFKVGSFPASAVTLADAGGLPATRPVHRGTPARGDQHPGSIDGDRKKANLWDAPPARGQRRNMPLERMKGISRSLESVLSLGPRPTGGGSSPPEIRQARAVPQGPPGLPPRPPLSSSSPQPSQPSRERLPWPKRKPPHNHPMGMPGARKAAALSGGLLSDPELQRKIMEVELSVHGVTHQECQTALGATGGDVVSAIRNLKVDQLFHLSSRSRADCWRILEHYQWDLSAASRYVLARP

[6] = biological target: 80S Ribosome (Homo sapiens) (UniProt P08865+P42677+P62753+P15880+P23396+P61247+P62701+P22090+P46782+P62081+P62241+P46781+P46783+P62280+P25398+P62277+P62263+P62841+P62244+P62249+P08708+P62269+P39019+P60866+P63220+P62266+P62847+P62851+P62854+P62979+P62857+P62273+P62861+P39023+P36578+P46777+Q02878+P18124+P62424+P62917+P32969+P27635+P62906+P62913+P30050+P26373+P40429+P50914+P61313+P18621+Q07020+Q02543+P84098+P46778+P35268+P62829+P62750+P83731+P61254+P61353+P46776+P46779+P47914+P62888+P62899+P62910+P49207+P42766+P18077+Q9Y3U8+P83881+P61927+P61513+P63173+P62891+P62945+P05388+P05386); test: Binding affinity to RPS26 in human NCI-H358 cells at 1 uM by mass spectrometry based pull down assay
[7] = biological target: Catenin alpha-1 (Homo sapiens) (UniProt P35221); test: Binding affinity to CTNNA1 in human NCI-H358 cells at 1 uM by mass spectrometry based pull down assay
Sequence of Catenin alpha-1 (Homo sapiens) (P35221 whole entry): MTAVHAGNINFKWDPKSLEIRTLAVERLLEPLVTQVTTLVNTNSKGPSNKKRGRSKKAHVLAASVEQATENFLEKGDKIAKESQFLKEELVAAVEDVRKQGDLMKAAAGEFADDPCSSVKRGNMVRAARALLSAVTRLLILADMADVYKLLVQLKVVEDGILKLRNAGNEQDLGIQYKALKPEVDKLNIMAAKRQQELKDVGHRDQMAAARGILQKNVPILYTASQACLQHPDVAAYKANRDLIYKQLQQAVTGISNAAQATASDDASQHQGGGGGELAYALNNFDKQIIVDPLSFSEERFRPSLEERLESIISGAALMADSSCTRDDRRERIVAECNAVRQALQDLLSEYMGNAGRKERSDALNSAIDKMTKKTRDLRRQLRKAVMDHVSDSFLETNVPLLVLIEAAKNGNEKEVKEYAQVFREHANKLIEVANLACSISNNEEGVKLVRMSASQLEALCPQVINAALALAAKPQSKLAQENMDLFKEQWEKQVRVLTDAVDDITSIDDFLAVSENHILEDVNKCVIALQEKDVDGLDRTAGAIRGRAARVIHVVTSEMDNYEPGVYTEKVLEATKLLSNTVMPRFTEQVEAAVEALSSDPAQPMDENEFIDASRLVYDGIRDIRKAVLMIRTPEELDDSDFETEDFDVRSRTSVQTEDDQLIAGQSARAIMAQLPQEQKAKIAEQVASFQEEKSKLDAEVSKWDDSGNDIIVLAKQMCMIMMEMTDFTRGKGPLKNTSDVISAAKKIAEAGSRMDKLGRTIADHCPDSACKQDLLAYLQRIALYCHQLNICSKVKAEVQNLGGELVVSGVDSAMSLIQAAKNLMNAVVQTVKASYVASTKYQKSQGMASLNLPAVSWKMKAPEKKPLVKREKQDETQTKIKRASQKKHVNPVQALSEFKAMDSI

[8] = biological target: Kelch-like ECH-associated protein 1 (Homo sapiens) (UniProt Q14145); test: Binding affinity to KEAP1 in human NCI-H358 cells at 1 uM by mass spectrometry based pull down assay
Sequence of Kelch-like ECH-associated protein 1 (Homo sapiens) (Q14145 whole entry): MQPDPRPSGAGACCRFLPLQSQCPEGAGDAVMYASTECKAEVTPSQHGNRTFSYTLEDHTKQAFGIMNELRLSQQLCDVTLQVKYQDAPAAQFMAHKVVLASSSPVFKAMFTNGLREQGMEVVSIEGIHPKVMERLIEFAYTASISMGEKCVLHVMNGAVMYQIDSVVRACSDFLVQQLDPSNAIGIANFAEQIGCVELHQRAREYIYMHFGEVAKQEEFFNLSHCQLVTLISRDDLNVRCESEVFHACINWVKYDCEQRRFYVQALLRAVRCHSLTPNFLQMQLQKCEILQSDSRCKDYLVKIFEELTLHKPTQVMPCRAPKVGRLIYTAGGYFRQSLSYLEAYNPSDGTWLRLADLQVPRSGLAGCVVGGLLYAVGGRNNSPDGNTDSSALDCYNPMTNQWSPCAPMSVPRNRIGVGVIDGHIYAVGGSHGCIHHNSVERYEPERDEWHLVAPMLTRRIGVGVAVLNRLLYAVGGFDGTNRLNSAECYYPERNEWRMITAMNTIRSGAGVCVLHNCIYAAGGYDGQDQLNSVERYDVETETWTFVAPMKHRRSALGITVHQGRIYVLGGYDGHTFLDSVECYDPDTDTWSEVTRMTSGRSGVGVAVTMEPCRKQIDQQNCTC

[9] = biological target: T3, Dual specificity mitogen-activated protein kinase kinase 3 (Homo sapiens) (UniProt P46734); test: Binding affinity to MAP2K3 in human NCI-H23 cells at 1 uM by mass spectrometry based pull down assay
T3 sequence (whole entry): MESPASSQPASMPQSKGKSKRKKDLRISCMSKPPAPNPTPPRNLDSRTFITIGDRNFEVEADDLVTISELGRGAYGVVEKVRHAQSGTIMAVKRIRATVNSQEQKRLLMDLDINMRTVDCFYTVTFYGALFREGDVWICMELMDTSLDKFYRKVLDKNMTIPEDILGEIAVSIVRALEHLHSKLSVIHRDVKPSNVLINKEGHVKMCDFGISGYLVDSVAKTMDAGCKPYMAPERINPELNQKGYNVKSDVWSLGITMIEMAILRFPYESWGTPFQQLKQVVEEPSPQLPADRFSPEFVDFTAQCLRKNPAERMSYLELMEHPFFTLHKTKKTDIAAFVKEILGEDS

C=CC(=O)Nc1ccccc1Oc1nc(Nc2cnn(CCOC)c2)ncc1Cl
active: inhibition [1]

C=CC(=O)Nc1ccccc1Nc1nc(Nc2ccc(N3CCN(C)CC3)cc2)ncc1Cl
-8.5%: inhibition [2]

C=CC(=O)Nc1ccccc1Nc1nc(Nc2ccc(N3CCN(CCOCCOCCOCCNC(=O)CCCC[C@@H]4SC[C@@H]5NC(=O)N[C@@H]54)CC3)cc2)ncc1Cl
active: Activity (Plectin (Homo sapiens)) | Activity [3] | Activity [4] | Activity [5] | Activity [6] | Activity [7] | Activity [8] | Activity [9]
